Where “and” joins values, the source holds several entries; their conditions need not be identical. Identical values can stand only once.
Assays:
Homo sapiens = organism: Homo sapiens; assay: % Nucleoside derivatives released after 48 hr of hydrolysis at pH 7.2; format: functional
Outline: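 Incubation at 37 °C for 48 h in normal human serum (pH 7.2). Aliquots were quenched in ice-cold methanol and centrifuged, and supernatants were filtered. HPLC used a 20–100% solvent B gradient over 20 min with detection at 267 nm. Percent of AZT and succinate-AZT released was calculated from peak areas.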

[1] = half life required for 50% hydrolysis of compound to AZT upon incubation in NHS; format: ADME, organism-based; conditions: human, NHS (human serum)
Outline: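 Incubation at 37 °C in normal human serum. Samples were quenched with ice-cold methanol, centrifuged and filtered, then run on HPLC at 267 nm. t1/2 is the time to 50% hydrolysis to AZT.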

MT4 [2] = assay: Concentration required to inhibit the cytopathicity of HIV-1 strain BRU by 50% in MT-4 cells (expressed in AZT equivalent); format: functional, cell-based; conditions: Homo sapiens
Outline: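 MT-4 cells (3 × 10⁵), cultured in RPMI/10% FCS, were pretreated with compound for 1 h at 37 °C. Cells were then infected with HIV-1 BRU (MOI 0.1 CCID/cell) for 1 h, washed three times and cultured 7 days with or without compound, with medium renewed on day 3. Cytopathicity was scored microscopically, in duplicate. Final DMSO was <2%, with DMSO-matched standard assays.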

MT4 [3] = assay: Concentration required to inhibit the cytopathicity of HIV-1 strain IIIB by 50% in MT-4 cells (expressed in AZT equivalent); format: functional, cell-based; conditions: Homo sapiens
Outline: (§1)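 MT-4 cells in RPMI 1640 with 10% heat-inactivated FCS, 2 mM L-glutamine, 0.1% bicarbonate and 20 µg/mL gentamicin were infected with HIV-1 IIIB before compound was added. Inhibition of virus-induced cytopathicity was read 5 days after infection.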

MT4 [4] = assay: Concentration required to cause 50% death of uninfected MT-4 cells (expressed in AZT equivalent); format: functional, Homo sapiens
Outline: (§2)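 Uninfected MT-4 cells were exposed to compound. Growth was followed and viability measured by trypan blue exclusion, or as viability of mock-infected cells on day 5. CC50 is the concentration giving 50% cell death.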

MT4 [5] = assay: Concentration required to cause 50% death of uninfected MT-4 cells (expressed in k-carrageenan equivalent); format: functional, Homo sapiens; outline: as §2
MT4 [6] = assay: Concentration required to inhibit the cytopathicity of HIV-1 strain IIIB by 50% in MT-4 cells (expressed in k-carrageenan equivalent); format: functional, cell-based; conditions: Homo sapiens; outline: as §1

Row | half-life [1] [h] | Compound | Release (Homo sapiens) [%] | EC50 (MT4 [2]) [nM] | EC50 (MT4 [3]) [nM] | CC50 (MT4 [4]) | CC50 (MT4 [5]) [µg/mL] | CC50 (MT4 [5]; Homo sapiens, MT4, read-out: CC50) [µg/mL] | EC50 (MT4 [6]) [µg/mL]
1 | 25 | Cc1cn([C@H]2C[C@H](N=[N+]=[N-])[C@@H](COC(=O)CCC(=O)O)O2)c(=O)[nH]c1=O | 100 | 15 | 65 | > 50000 nM and 130000 nM | – | – | –
2 | – | Cc1cn([C@H]2C[C@H](N=[N+]=[N-])[C@@H](CO)O2)c(=O)[nH]c1=O [ZIDOVUDINE] | – | 25 | – | > 100000 nM and 42000 nM | – | – | –
3 | – | CO[C@H]1O[C@@H]2CO[C@@H]([C@H]1O)[C@H]2O[C@@H]1O[C@H](CO)[C@H](OS(=O)(=O)[O-])[C@H](O[C@H]2O[C@@H]3CO[C@@H]([C@H]2O)[C@H]3O[C@@H]2O[C@H](COC(=O)CCC(=O)OC[C@H]3O[C@@H](n4cc(C)c(=O)[nH]c4=O)C[C@@H]3N=[N+]=[N-])[C@H](OS(=O)(=O)[O-])[C@H](O[C@H]3O[C@@H]4CO[C@@H]([C@H]3O)[C@H]4O[C@@H]3O[C@H](CO)[C@H](OS(=O)(=O)[O-])[C@@H](O[C@H]4O[C@@H]5CO[C@@H]([C@H]4O)[C@H]5O[C@@H]4O[C@H](CO)[C@H](OS(=O)(=O)[O-])[C@H](O[C@H]5O[C@@H]6CO[C@@H]([C@H]5O)[C@H]6O[C@@H]5O[C@H](COC(=O)CCC(=O)OC[C@H]6O[C@@H](n7cc(C)c(=O)[nH]c7=O)C[C@@H]6N=[N+]=[N-])[C@H](OS(=O)(=O)[O-])[C@H](O[C@H]6O[C@@H]7CO[C@@H]([C@H]6O)[C@H]7O[C@@H]6O[C@H](CO)[C@H](OS(=O)(=O)[O-])[C@@H](O[C@H]7O[C@@H]8CO[C@@H]([C@H]7O)[C@H]8O[C@@H]7O[C@H](CO)[C@H](OS(=O)(=O)[O-])[C@H](O[C@H]8O[C@@H]9CO[C@@H]([C@H]8O)[C@H]9O[C@@H]8O[C@H](COC(=O)CCC(=O)OC[C@H]9O[C@@H](n%10cc(C)c(=O)[nH]c%10=O)C[C@@H]9N=[N+]=[N-])[C@H](OS(=O)(=O)[O-])[C@H](O[C@H]9O[C@@H]%10CO[C@@H]([C@H]9O)[C@H]%10O[C@@H]9O[C@H](CO)[C@H](OS(=O)(=O)[O-])[C@H](C)[C@H]9O)[C@H]8O)[C@H]7O)[C@H]6O)[C@H]5O)[C@H]4O)[C@H]3O)[C@H]2O)[C@H]1O.[Na+].[Na+].[Na+].[Na+].[Na+].[Na+].[Na+].[Na+].[Na+] | 39 | – | 109 | – | 300 | 300 | 1.6

Reference: ChEMBL document CHEMBL1135888, “Synthesis of new covalently bound kappa-carrageenan-AZT conjugates with improved anti-HIV activities” (J Med Chem, 2002)
